The values below come from ChEMBL document CHEMBL5390255, “Expanding the squaramide library as mycobacterial ATP synthase inhibitors: Innovative synthetic pathway and biological evaluation” (Bioorg Med Chem, 2023).

Assay type in all cases: functional
The subject of assay [1] is Mycobacterium tuberculosis. As to the kind of experiment: Induction of drug resistance in Mycobacterium tuberculosis H37Ra at 10 to 16 fold MIC. The conditions noted are these: time 4-5 weeks. Put shortly: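 Exponential-phase H37Ra, about 10⁷ bacteria, plated on 7H11 agar with compound at 10x and 16x MIC. Incubated 4–5 weeks at 37 °C. Frequency calculated as mutant colonies divided by total cells plated. Clones confirmed by PCR and Sanger sequencing of atp genes and rv0678.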

For assay [2], the system named is Mycobacterium tuberculosis. As to the kind of experiment: Antibacterial activity against Bedaquiline- sensitive Mycobacterium tuberculosis H37Ra harboring atpB.K179N_02 mutant incubated for 7 days by resazurin staining based microtiter assay. The conditions noted are these: time 7 day. The method in brief: (§1)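 Resazurin microtiter assay on H37Ra atpB K179N mutants and wild type, using exponential cultures diluted to OD 0.02. 3-fold serial dilution from 10 µM (0.002–10 µM), in triplicate. After 7 days, 0.02% resazurin added for 24 h, then fluorescence read (ex 530/em 590 nm). MIC taken from four-parameter variable-slope nonlinear regression.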
(In general: Resazurin is reduced to fluorescent resorufin, in cell work by metabolically active cells.)

Assay [3] deals with Mycobacterium tuberculosis. Put plainly: Antibacterial activity against Bedaquiline- sensitive Mycobacterium tuberculosis H37Ra harboring atpB.K179N_01 mutant incubated for 7 days by resazurin staining based microtiter assay. Conditions: time 7 day. Put shortly:
as §1

Each structure is given as a SMILES string. In brackets after ≈: the same amount, converted by molar mass. Activity calls are given as the source filed them. The rule behind the calls is not given here.

Take `COc1ccc(-c2c(NCc3ccccn3)c(=O)c2=O)cc1`: the result in assay [1] was Active.
For orientation: MIC means the least concentration at which growth counts as inhibited. Read a high MIC as a need for much substance. For the molecule `COc1nc2ccc(Br)cc2cc1[C@@H](c1ccccc1)[C@@](O)(CCN(C)C)c1cccc2ccccc12` [BEDAQUILINE], the MIC in assay [2] was found to be 0.12 µM (≈ 0.0667 µg/mL); in assay [3], 0.11 µM (≈ 0.0611 µg/mL).
With `O=c1c(NCc2ccccn2)c(-c2ccc(N3CCCCC3)cc2)c1=O`, the outcome in assay [1] was Active.
